Measured values published in the M2OR odorant receptor database.
Changes are numbered by the printed parent chain.

Tests used:
Details in all cases: stereoisomer not certain
OR4D5 (Homo sapiens) = OR4D5 (Homo sapiens) (UniProt Q8NGN0)
In short: (§1)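 Whether a receptor–molecule pair is responsive (active) rests on the original authors' judgment that its measured signal was statistically different from baseline. Pairs without that judgment are non-responsive (inactive). Sources used varied assay methods, commonly transient luciferase assays in mammalian cell lines.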

OR4D6 (Homo sapiens) = OR4D6 (Homo sapiens) (UniProt Q8NGJ1)
In short: as §1

OR4D9 (Homo sapiens) = OR4D9 (Homo sapiens) (UniProt Q8NGE8)
In short: as §1

OR4E2 (Homo sapiens) = biological target: T1, OR4E2 (Homo sapiens) (UniProt Q8NGC2)
T1 sequence (whole entry): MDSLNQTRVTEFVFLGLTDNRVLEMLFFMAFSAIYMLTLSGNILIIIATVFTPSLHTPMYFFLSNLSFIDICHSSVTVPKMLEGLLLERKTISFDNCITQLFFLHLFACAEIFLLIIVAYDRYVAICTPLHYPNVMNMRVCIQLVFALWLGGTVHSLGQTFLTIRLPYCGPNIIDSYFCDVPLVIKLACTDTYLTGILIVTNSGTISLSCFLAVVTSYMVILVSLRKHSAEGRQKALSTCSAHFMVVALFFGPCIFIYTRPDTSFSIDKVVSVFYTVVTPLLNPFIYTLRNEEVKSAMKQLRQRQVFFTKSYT
In short: as §1

OR4F15 (Homo sapiens) = biological target: T2, OR4F15 (Homo sapiens) (UniProt Q8NGB8)
T2 sequence (whole entry): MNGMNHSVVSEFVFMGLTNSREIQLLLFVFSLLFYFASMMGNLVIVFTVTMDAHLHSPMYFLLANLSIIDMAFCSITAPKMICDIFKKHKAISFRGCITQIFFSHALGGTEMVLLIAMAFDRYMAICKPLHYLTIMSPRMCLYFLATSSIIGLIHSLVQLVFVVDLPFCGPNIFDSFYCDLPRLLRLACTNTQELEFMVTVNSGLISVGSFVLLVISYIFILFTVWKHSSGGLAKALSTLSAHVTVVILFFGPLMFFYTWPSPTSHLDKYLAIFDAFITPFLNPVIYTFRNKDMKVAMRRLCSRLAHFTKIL
In short: as §1

OR4D2 = system: OR4D2
In short: as §1

OR4D6 = system: OR4D6
In short: as §1

OR4E2 A119T = system: T3, OR4E2 A119T
T3 sequence (whole entry): T1 sequence (whole entry) with V118M, A119T, Q234R
In short: as §1

OR4E2 = system: T4, OR4E2
T4 sequence (whole entry): T1 sequence (whole entry) with V118M, Q234R
In short: as §1

OR4E1 (Homo sapiens) = OR4E1 (Homo sapiens) (UniProt P0C645)
In short: as §1

Measured: odorant receptor agonist call;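 note: active if original authors judged signal statistically different from baseline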

Chain of OR4D6 (as listed by the source): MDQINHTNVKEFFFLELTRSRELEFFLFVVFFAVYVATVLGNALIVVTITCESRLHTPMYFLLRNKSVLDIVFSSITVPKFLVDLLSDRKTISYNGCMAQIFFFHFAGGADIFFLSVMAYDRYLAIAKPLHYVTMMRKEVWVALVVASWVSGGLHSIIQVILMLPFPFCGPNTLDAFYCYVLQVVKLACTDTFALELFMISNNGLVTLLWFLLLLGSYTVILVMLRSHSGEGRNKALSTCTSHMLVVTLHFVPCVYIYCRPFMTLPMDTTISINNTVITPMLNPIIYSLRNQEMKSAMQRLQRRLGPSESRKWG
Chain of OR4D9 (Homo sapiens) (Q8NGE8 whole entry): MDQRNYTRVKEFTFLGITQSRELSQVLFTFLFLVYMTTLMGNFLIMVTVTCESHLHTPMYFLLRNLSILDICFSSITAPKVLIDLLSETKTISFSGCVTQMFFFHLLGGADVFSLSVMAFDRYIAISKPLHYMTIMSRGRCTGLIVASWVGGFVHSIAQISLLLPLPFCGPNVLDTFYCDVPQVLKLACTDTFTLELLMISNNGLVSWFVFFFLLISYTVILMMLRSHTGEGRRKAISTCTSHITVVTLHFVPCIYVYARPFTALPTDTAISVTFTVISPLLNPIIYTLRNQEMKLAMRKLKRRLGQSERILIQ
Chain of OR4D2 (as listed by the source): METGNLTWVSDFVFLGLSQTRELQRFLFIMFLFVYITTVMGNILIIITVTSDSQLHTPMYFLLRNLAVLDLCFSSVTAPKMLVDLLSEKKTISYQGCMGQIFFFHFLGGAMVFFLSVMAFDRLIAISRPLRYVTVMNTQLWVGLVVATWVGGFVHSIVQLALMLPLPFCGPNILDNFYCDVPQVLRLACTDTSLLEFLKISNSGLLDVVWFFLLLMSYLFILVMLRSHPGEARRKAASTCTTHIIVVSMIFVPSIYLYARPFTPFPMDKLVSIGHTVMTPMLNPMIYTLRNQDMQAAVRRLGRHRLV
Chain of OR4D5 (Homo sapiens) (Q8NGN0 whole entry): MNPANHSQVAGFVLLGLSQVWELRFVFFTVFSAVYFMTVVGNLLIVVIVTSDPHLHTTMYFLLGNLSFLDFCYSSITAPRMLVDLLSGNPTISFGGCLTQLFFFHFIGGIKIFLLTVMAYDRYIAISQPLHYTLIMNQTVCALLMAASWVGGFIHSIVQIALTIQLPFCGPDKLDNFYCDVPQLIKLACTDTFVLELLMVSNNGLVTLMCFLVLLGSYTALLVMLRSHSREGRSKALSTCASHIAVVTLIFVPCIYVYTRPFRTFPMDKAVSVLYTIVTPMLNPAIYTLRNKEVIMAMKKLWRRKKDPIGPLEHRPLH
Chain of OR4D6 (Homo sapiens) (Q8NGJ1 whole entry): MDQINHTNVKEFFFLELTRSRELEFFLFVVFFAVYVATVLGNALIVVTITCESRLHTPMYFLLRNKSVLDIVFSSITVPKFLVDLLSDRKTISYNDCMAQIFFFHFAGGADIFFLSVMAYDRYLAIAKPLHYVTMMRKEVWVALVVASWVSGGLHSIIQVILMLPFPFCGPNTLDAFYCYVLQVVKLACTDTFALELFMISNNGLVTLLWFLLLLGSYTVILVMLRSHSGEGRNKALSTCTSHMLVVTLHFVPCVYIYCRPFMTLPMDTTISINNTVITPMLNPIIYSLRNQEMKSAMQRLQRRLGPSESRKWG
Chain of OR4E1 (Homo sapiens) (P0C645 whole entry): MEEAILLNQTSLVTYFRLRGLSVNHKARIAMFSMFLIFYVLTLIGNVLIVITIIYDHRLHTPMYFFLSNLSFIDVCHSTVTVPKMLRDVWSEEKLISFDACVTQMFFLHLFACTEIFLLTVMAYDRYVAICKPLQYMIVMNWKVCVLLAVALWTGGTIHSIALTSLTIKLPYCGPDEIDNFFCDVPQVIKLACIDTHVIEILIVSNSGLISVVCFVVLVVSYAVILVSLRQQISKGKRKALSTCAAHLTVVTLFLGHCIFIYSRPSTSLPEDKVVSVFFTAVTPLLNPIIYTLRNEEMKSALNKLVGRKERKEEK

CCC(S)C(C)CO (centres undefined)
inactive: OR4D5 (Homo sapiens) | OR4D6 (Homo sapiens) | OR4D9 (Homo sapiens) | OR4E2 (Homo sapiens) | OR4F15 (Homo sapiens)

CCCC(S)CCOC(C)=O (centres undefined)
not listed: OR4E1 (Homo sapiens)
inactive: all other assays above

CCC1OC(=O)C(O)=C1C (centres undefined)
not listed: OR4E1 (Homo sapiens)
inactive: all other assays above

CCCCCCC=CCCC=O
not listed: OR4E2 A119T | OR4E1 (Homo sapiens)
inactive: all other assays above

CC1=NC(C)C(C)S1 (centres undefined)
not listed: OR4E1 (Homo sapiens)
inactive: all other assays above

Cc1cnc(C)c(C)n1
not listed: OR4E1 (Homo sapiens)
inactive: all other assays above

CC1=C(O)C(=O)C(C)O1 (centres undefined)
not listed: OR4E1 (Homo sapiens)
inactive: all other assays above

CCC1OC(C)=C(O)C1=O (centres undefined)
not listed: OR4E1 (Homo sapiens)
inactive: all other assays above

CCCCCC(S)C(C)CO (centres undefined)
inactive: OR4D5 (Homo sapiens) | OR4D6 (Homo sapiens) | OR4D9 (Homo sapiens) | OR4E2 (Homo sapiens) | OR4F15 (Homo sapiens)

CC(=O)c1c(C)c([N+](=O)[O-])c(C(C)(C)C)c([N+](=O)[O-])c1C
inactive: OR4D5 (Homo sapiens) | OR4D6 (Homo sapiens) | OR4D9 (Homo sapiens) | OR4E1 (Homo sapiens) | OR4E2 (Homo sapiens) | OR4F15 (Homo sapiens)

CCCCC(S)C(C)CO (centres undefined)
inactive: OR4D5 (Homo sapiens) | OR4D6 (Homo sapiens) | OR4D9 (Homo sapiens) | OR4E2 (Homo sapiens) | OR4F15 (Homo sapiens)

CC1=C(O)C(=O)OC1C (centres undefined)
not listed: OR4E1 (Homo sapiens)
inactive: all other assays above

CC(C)=CCCC(C)=CCO
inactive: OR4E2

CCCCCC(=O)C(C)C(C)=O (centres undefined)
inactive: OR4D5 (Homo sapiens) | OR4D6 (Homo sapiens) | OR4D9 (Homo sapiens) | OR4E2 (Homo sapiens) | OR4F15 (Homo sapiens)

CC1CCCCCCCCCCCCC(=O)C1 (centres undefined)
inactive: OR4D5 (Homo sapiens) | OR4D6 (Homo sapiens) | OR4D9 (Homo sapiens) | OR4E1 (Homo sapiens) | OR4E2 (Homo sapiens) | OR4F15 (Homo sapiens)

CC(CO)CS (centres undefined)
inactive: OR4D5 (Homo sapiens) | OR4D6 (Homo sapiens) | OR4D9 (Homo sapiens) | OR4E2 (Homo sapiens) | OR4F15 (Homo sapiens)
